Experimental data published in ChEMBL document CHEMBL3600304, “Gageopeptins A and B, new inhibitors of zoospore motility of the phytopathogen Phytophthora capsici from a marine-derived bacterium Bacillus sp. 109GGC020” (Bioorg Med Chem Lett, 2015).
In brackets after ≈: the same amount, converted by molar mass. Activity calls are given as the source filed them. The calls are words filed in the database; no cut-off is given here. Where a SMILES comes first, the peptide text is derived from it.

Key:
Bacillus subtilis = assay: Antibacterial activity against Bacillus subtilis by broth dilution assay; assay type: functional
Method in brief: (§1)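 Broth dilution assay for the minimum growth-inhibitory concentration against Gram-positive and Gram-negative bacteria and fungi. Each organism was cultured under its own growth conditions.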

Phytophthora capsici [1] = assay: Induction of Phytophthora capsici zoospore lytic activity at 1 ug/ml after 5 to 60 mins by homogeneous solution method; assay type: functional, organism-based
Salmonella typhi = assay: Antibacterial activity against Salmonella typhi by broth dilution assay; assay type: functional, Salmonella enterica subsp. enterica serovar Typhi; conditions: Salmonella enterica
Method in brief: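 Broth dilution test giving the minimum concentration that inhibits growth, run against Gram-positive and Gram-negative bacteria. Growth conditions were kept specific to each organism during culture.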

Phytophthora capsici [2] = assay: Inhibition of Phytophthora capsici zoospore motility after 15 to 60 mins by homogeneous solution method; assay type: functional, organism-based
Colletotrichum acutatum = assay: Antifungal activity against Colletotrichum acutatum by broth dilution assay; assay type: functional; method in brief: as §1
Staphylococcus aureus = assay: Antibacterial activity against Staphylococcus aureus by broth dilution assay; assay type: functional; method in brief: as §1
Pseudomonas aeruginosa = assay: Antibacterial activity against Pseudomonas aeruginosa by broth dilution assay; assay type: functional; method in brief: as §1
Phytophthora capsici [3] = assay: Inhibition of Phytophthora capsici zoospore motility at 5 ug/ml by homogeneous solution method; assay type: functional, organism-based; conditions: TDE = time-dependent effect
Rhizoctonia solani = assay: Antifungal activity against Rhizoctonia solani by broth dilution assay; assay type: functional; method in brief: as §1
Phytophthora capsici [4] = assay: Induction of Phytophthora capsici zoospore lytic activity at 50 ug/ml after 30 mins by homogeneous solution method; assay type: functional, organism-based
Phytophthora capsici [5] = assay: Inhibition of Phytophthora capsici zoospore motility at 1 ug/ml after 15 to 60 mins by homogeneous solution method; assay type: functional, organism-based
Botrytis cinerea = assay: Antifungal activity against Botrytis cinerea by broth dilution assay; assay type: functional; method in brief: as §1
Phytophthora capsici [6] = assay: Induction of Phytophthora capsici zoospore lytic activity at 10 ug/ml after 60 mins by homogeneous solution method; assay type: functional, organism-based
Phytophthora capsici [7] = assay: Induction of Phytophthora capsici zoospore lytic activity at 500 ug/ml after 5 to 60 mins by homogeneous solution method; assay type: functional, organism-based
Phytophthora capsici [8] = assay: Inhibition of Phytophthora capsici zoospore motility at 500 ug/ml after 15 to 60 mins by homogeneous solution method; assay type: functional, organism-based

Structure (SMILES): CCC(C)CC(C)CCCCCCCC[C@@H]1CC(=O)N[C@@H](CCC(=O)O)C(=O)N[C@@H](C(C)C)C(=O)N[C@@H](CC(C)C)C(=O)N[C@@H](C)C(=O)N[C@@H](CC(=O)O)C(=O)N[C@@H](CC(C)C)C(=O)N[C@@H](CC(C)C)C(=O)O1 (stereo partly drawn) (HELM PEPTIDE1{E.V.L.A.D.L.L}|CHEM1{[CCC(C)CC(C)CCCCCCCC[C@H](CC(=O)[*:1])O[*:2]]}$PEPTIDE1,CHEM1,1:R1-1:R1|PEPTIDE1,CHEM1,7:R2-1:R2$$$V2.0)
- MIC (Bacillus subtilis): 16 µg/mL (≈ 15.4 µM)
- Activity (Phytophthora capsici [1]): Active
- MIC (Salmonella typhi): 16 µg/mL (≈ 15.4 µM)
- IC50 (Phytophthora capsici [2]): 1 µg/mL (≈ 0.965 µM)
- inhibition (Phytophthora capsici [2]): Dose-dependent effect
- MIC (Colletotrichum acutatum): 8 µg/mL (≈ 7.72 µM)
- MIC (Staphylococcus aureus): 16 µg/mL (≈ 15.4 µM)
- MIC (Pseudomonas aeruginosa): 16 µg/mL (≈ 15.4 µM)
- inhibition (Phytophthora capsici [3]): tde
- MIC (Rhizoctonia solani): 4 µg/mL (≈ 3.86 µM)
- Activity (Phytophthora capsici [4]): Active
- inhibition (Phytophthora capsici [5]): Active
- MIC (Botrytis cinerea): 4 µg/mL (≈ 3.86 µM)
- Activity (Phytophthora capsici [6]): Active

Structure (SMILES): CC[C@H]1OC(=O)[C@H](C)[C@@H](O[C@H]2C[C@@](C)(OC)[C@@H](O)[C@H](C)O2)[C@H](C)[C@@H](O[C@@H]2O[C@H](C)C[C@H](N(C)C)[C@H]2O)[C@](C)(O)C[C@@H](C)CN(C)[C@H](C)[C@@H](O)[C@]1(C)O [AZITHROMYCIN]
- MIC (Bacillus subtilis): 2 µg/mL (≈ 2.67 µM)
- MIC (Salmonella typhi): 2 µg/mL (≈ 2.67 µM)
- MIC (Staphylococcus aureus): 2 µg/mL (≈ 2.67 µM)
- MIC (Pseudomonas aeruginosa): 2 µg/mL (≈ 2.67 µM)

Structure (SMILES): CCC(C)CCCCCCCCCC[C@@H]1CC(=O)N[C@@H](CCC(=O)O)C(=O)N[C@@H](C(C)C)C(=O)N[C@@H](CC(C)C)C(=O)N[C@@H](C)C(=O)N[C@@H](CC(=O)O)C(=O)N[C@@H](CC(C)C)C(=O)N[C@@H](CC(C)C)C(=O)O1 (stereo partly drawn) (HELM PEPTIDE1{E.V.L.A.D.L.L}|CHEM1{[CCC(C)CCCCCCCCCC[C@H](CC(=O)[*:1])O[*:2]]}$PEPTIDE1,CHEM1,1:R1-1:R1|PEPTIDE1,CHEM1,7:R2-1:R2$$$V2.0)
- MIC (Bacillus subtilis): 32 µg/mL (≈ 31.3 µM)
- MIC (Salmonella typhi): 32 µg/mL (≈ 31.3 µM)
- IC50 (Phytophthora capsici [2]): 400 µg/mL (≈ 391 µM)
- inhibition (Phytophthora capsici [2]): Dose-dependent effect
- MIC (Colletotrichum acutatum): 8 µg/mL (≈ 7.83 µM)
- MIC (Staphylococcus aureus): 16 µg/mL (≈ 15.7 µM)
- Activity (Phytophthora capsici [7]): inactive
- MIC (Pseudomonas aeruginosa): 16 µg/mL (≈ 15.7 µM)
- inhibition (Phytophthora capsici [3]): tde
- MIC (Rhizoctonia solani): 8 µg/mL (≈ 7.83 µM)
- inhibition (Phytophthora capsici [8]): Active
- MIC (Botrytis cinerea): 8 µg/mL (≈ 7.83 µM)

Structure (SMILES): C[C@@H]1[C@H](O)[C@@H](C)/C=C/C=C/C=C/C=C/C=C/C=C/C=C/[C@H](O[C@@H]2O[C@H](C)[C@@H](O)[C@H](N)[C@@H]2O)C[C@@H]2O[C@](O)(C[C@@H](O)C[C@@H](O)[C@H](O)CC[C@@H](O)C[C@@H](O)CC(=O)O[C@H]1C)C[C@H](O)[C@H]2C(=O)O [AMPHOTERICIN B]
- MIC (Colletotrichum acutatum): 1 µg/mL (≈ 1.08 µM)
- MIC (Rhizoctonia solani): 1 µg/mL (≈ 1.08 µM)
- MIC (Botrytis cinerea): 1 µg/mL (≈ 1.08 µM)
